Measurements reported in PMC4234452 (Journal of Medicinal Chemistry, 2014).

Columns and labels:
human TG1 = molecular target: T1, human TG1 (Homo sapiens, UniProt P22735); test: GDH-coupled transglutaminase assay, TG1; format: biochemical
T1 sequence (P22735 63-817): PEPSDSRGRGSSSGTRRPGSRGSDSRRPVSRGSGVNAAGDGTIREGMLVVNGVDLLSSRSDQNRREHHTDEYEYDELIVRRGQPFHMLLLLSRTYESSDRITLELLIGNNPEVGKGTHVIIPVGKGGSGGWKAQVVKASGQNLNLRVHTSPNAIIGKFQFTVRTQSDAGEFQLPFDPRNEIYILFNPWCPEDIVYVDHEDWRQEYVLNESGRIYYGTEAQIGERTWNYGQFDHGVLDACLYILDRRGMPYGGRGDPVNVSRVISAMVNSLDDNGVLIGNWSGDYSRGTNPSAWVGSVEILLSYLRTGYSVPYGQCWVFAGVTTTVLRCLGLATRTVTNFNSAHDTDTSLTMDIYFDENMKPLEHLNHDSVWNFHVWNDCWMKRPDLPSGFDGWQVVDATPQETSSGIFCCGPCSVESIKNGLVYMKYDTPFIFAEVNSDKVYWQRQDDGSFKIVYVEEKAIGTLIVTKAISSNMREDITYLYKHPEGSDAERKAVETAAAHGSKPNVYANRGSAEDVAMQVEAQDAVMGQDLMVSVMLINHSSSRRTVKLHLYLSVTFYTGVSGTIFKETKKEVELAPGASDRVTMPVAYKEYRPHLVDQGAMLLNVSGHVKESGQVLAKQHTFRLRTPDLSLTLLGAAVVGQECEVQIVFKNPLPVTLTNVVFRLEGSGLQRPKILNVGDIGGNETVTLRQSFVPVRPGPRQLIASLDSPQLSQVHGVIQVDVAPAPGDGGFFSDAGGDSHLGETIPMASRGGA

murine TG2 (mTG2) = molecular target: T2, murine TG2 (mTG2) (Mus musculus, UniProt P21981); test: GDH-coupled transglutaminase assay, murine TG2; format: biochemical; conditions: irreversible inhibition model, substrate ZQG
T2 sequence (P21981 1-686): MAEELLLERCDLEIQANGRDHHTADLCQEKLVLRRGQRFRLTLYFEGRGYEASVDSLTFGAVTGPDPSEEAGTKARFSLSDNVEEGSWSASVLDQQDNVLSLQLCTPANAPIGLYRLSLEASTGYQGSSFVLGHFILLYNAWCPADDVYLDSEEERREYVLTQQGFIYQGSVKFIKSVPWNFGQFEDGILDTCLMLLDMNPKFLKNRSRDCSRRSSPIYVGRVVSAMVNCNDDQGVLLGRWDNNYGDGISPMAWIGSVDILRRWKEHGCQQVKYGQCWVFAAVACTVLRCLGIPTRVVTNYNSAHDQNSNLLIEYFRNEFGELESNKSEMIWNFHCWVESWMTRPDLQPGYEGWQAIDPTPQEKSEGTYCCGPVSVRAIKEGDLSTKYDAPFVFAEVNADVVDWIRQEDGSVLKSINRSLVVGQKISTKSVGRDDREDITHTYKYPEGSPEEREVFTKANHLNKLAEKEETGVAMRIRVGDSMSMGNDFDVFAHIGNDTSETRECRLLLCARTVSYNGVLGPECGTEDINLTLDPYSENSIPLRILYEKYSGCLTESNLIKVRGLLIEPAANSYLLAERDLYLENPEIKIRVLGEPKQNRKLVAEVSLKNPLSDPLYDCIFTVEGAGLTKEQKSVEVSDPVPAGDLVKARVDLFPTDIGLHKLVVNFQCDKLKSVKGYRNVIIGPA

[1] = Plasma concentrations after pooled oral dosing to mice; format: in vivo; conditions: 50 mg/kg
In short: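 Test compounds given as mixtures by oral gavage (10 μL/g) at 50 mg/kg of each constituent to cohorts of five male CD-1 mice, 6−8 weeks old, fasted about 6 h. Blood was drawn into lithium-heparin tubes from the saphenous vein at 5 and 20 min, and by cardiac puncture at 60 min after CO2 euthanasia. Each compound's plasma concentration was quantified and plotted against time.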

[2] = twice-daily, intraperitoneal, 50 mg/kg, several weeks ref 22; cited from earlier work
TG2 = conditions: murine model of hypoxia-induced pulmonary hypertension ref 22; cited from earlier work
[3] = molecular target: T3, Human Transglutaminase 3 (TG3) (Homo sapiens, UniProt Q08188); test: GDH-coupled transglutaminase assay, TG3; format: biochemical; conditions: irreversible inhibition model, substrate ZQS
T3 sequence (Q08188 2-467 limits assumed): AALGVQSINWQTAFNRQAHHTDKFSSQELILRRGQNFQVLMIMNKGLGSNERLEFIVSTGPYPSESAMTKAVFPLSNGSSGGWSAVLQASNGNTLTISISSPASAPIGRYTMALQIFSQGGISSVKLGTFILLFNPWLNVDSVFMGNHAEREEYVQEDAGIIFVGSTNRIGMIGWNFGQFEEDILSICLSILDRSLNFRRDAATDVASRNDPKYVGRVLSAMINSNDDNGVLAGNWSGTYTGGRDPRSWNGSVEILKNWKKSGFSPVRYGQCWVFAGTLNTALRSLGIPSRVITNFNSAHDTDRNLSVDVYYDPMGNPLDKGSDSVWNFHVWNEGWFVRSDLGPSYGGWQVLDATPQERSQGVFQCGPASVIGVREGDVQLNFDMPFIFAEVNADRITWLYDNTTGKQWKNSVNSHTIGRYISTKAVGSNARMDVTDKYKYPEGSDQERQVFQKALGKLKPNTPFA
T3 sequence (Q08188 468-693 partner limits assumed): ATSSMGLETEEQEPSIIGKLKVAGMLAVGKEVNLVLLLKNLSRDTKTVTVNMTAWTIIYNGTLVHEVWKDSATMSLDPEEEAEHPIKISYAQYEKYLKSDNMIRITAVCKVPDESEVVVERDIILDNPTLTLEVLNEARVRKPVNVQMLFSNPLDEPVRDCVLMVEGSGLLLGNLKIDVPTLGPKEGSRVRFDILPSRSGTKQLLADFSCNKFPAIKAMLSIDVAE

human TG2 = molecular target: T4, human TG2 (Homo sapiens, UniProt P21980, V224G); test: GDH-coupled transglutaminase assay, TG2; format: biochemical
T4 sequence (P21980 1-687 V224G): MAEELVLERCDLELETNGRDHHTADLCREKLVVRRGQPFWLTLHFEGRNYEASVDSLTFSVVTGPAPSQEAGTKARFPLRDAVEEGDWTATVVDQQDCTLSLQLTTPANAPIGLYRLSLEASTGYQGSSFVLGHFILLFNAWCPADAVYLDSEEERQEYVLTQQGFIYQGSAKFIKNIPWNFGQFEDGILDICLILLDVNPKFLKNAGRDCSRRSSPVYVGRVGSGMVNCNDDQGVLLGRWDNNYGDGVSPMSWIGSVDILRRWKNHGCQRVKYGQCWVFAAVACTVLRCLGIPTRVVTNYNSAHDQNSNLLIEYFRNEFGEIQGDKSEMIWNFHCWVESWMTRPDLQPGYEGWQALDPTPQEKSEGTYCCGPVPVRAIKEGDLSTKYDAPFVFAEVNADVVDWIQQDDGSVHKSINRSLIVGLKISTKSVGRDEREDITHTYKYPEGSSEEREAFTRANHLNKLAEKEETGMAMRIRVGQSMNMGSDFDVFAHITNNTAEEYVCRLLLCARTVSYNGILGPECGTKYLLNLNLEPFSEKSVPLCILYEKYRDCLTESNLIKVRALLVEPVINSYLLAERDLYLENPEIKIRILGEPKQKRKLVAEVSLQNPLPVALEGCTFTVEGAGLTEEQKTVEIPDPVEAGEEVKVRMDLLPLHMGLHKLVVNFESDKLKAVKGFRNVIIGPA

Row | kinh/Ki mTG2 (murine TG2 (mTG2)) [M⁻¹ s⁻¹] | kinh/Ki TG3 [3] [M⁻¹ s⁻¹] | Compound | other results
1 | 117 | < 16.7 | O=C(NC[C@@H]1CC(Br)=NO1)[C@@H]1C[C@H](F)CN1C(=O)OCc1cnc2ccccc2c1 [Compound 4b, (2S,4S)-Quinolin-3-ylmethyl 2-((((S)-3-Bromo-4,5-dihydroisoxazol-5-yl)methyl)carbamoyl)-4-fluoropyrrolidine-1-carboxylate] | 
2 | 185 | < 16.7 | O=C(NC[C@@H]1CC(Br)=NO1)[C@@H]1C[C@@H](O)CN1C(=O)OCc1cnc2ccccc2c1 [Compound 4e, (2S,4R)-Quinolin-3-ylmethyl 2-((((S)-3-Bromo-4,5-dihydroisoxazol-5-yl)methyl)carbamoyl)-4-hydroxypyrrolidine-1-carboxylate] | 
3 | 423 | < 16.7 | O=C(NC[C@@H]1CC(Br)=NO1)[C@@H]1C[C@@H](c2ccccc2)CN1C(=O)OCc1cnc2ccccc2c1 [Compound 7a, (2S,4S)-Quinolin-3-ylmethyl 2-((((S)-3-Bromo-4,5-dihydroisoxazol-5-yl)methyl)carbamoyl)-4-phenylpyrrolidine-1-carboxylate] | plasma levels, fold lower than that of 4b [1]: 3–4 fold
4 | 645 | < 16.7 | O=C(NC[C@@H]1CC(Br)=NO1)[C@@H]1C[C@@H](c2ccc(O)cc2)CN1C(=O)OCc1cnc2ccccc2c1 [Compound 7e, (2S,4S)-Quinolin-3-ylmethyl 2-((((S)-3-Bromo-4,5-dihydroisoxazol-5-yl)methyl)carbamoyl)-4-(4-hydroxyphenyl)pyrrolidine-1-carboxylate] | plasma levels, fold lower than that of 4b [1]: 3–4 fold
5 | 157 | < 16.7 | O=C(N[C@@H]1C[C@@H](C(=O)NC[C@@H]2CC(Br)=NO2)N(C(=O)OCc2cnc3ccccc3c2)C1)c1ccc(O)cc1 [Compound 9d, (2S,4R)-Quinolin-3-ylmethyl 2-((((S)-3-Bromo-4,5-dihydroisoxazol-5-yl)methyl)carbamoyl)-4-(4-hydroxybenzamido)pyrrolidine-1-carboxylate] | oral bioavailability / systemic availability (in words) [1]: much less bioavailable
6 | 177 | < 16.7 | O=C(N[C@@H]1C[C@@H](C(=O)NC[C@@H]2CC(Br)=NO2)N(C(=O)OCc2cnc3ccccc3c2)C1)c1cccnc1 [Compound 9e, (2S,4R)-Quinolin-3-ylmethyl 2-((((S)-3-Bromo-4,5-dihydroisoxazol-5-yl)methyl)carbamoyl)-4-(nicotinamido)pyrrolidine-1-carboxylate] | oral bioavailability / systemic availability (in words) [1]: much less bioavailable
7 |  |  | C#CCOC(=O)N1CCC[C@H]1C(=O)NC[C@@H]1CC(Br)=NO1 [Compound 10b, (S)-Prop-2-yn-1-yl 2-((((S)-3-Bromo-4,5-dihydroisoxazol-5-yl)methyl)carbamoyl)pyrrolidine-1-carboxylate] | selectivity for TG2 over TG1 (human TG2; from kinh/Ki): 3 fold
8 |  |  | O=C(NC[C@@H]1CC(Br)=NO1)[C@@H]1CCCN1C(=O)OCc1cnc2ccccc2n1 [Compound 10l, (S)-Quinoxalin-2-ylmethyl 2-((((S)-3-Bromo-4,5-dihydroisoxazol-5-yl)methyl)carbamoyl)pyrrolidine-1-carboxylate] | selectivity for TG1 (over TG2) (human TG1; from kinh/Ki): 10 fold
9 | 258 | < 16.7 | (2S,4R)-Quinolin-3-ylmethyl 4-(Benzyloxy)-2-((((S)-3-bromo-4,5-dihydroisoxazol-5-yl)methyl)carbamoyl)pyrrolidine-1-carboxylate [Compound 5c] | 

Row | Compound | kinh/Ki mTG2 (murine TG2 (mTG2)) [M⁻¹ s⁻¹] | kinh/Ki TG3 [3] [M⁻¹ s⁻¹] | other results
10 | O=C(NC[C@@H]1CC(Br)=NO1)[C@@H]1CCCN1C(=O)OCc1cnc2ccccc2c1 [Compound 1, (S)-Quinolin-3-ylmethyl 2-((((S)-3-Bromo-4,5-dihydroisoxazol-5-yl)methyl)carbamoyl)pyrrolidine-1-carboxylate] | 138 | < 16.7 | kinh/Ki TG1 (human TG1; irreversible inhibition model, substrate ZQS, listed as ERW1041E): 217 M⁻¹ s⁻¹; peak plasma concentration after oral dosing [1]: 2 to 3 µg/mL; tolerability [2]: well tolerated; inhibitory half-life (TG2): about 12 h; kinh/Ki TG2 (human TG2; irreversible inhibition model, substrate ZQG, listed as ERW1041E): 283 M⁻¹ s⁻¹; decrease in potency from ERW1069 to ERW1041E (human TG2; relative to ERW1069): 3–4 fold
